Experimental data from different studies.
Compare with care: the assays were run in different laboratories.

Compound	test system	setting	AUC(0-inf)
CCc1cc(OC)c2nccc(N3CCc4c(cc(Cn5ccnc5)cc4-c4cn(C)nc4C(F)(F)F)C3=O)c2c1	male CD-1 mouse, plasma	oral, 150 mg/kg	225000 ng·h/mL
COc1nc(-c2cc(C)c(N[C@@H](C)c3cc(F)cc(F)c3)nn2)ccc1-n1cnc(C)c1	male CD-1 mouse, plasma	intravenous, 1 mg/kg, single dose	2070 ng·h/mL
Cc1nc(-c2cnc(NC(C)C)n(C)c2=O)ccc1Oc1ccnc(-c2cnn(C)c2)c1	female mouse, plasma	oral, 15 mg/kg, single dose	127000 ng·h/mL
CC(C)(C)c1ccc(O)c(CN(Cc2cc(C(C)(C)C)ccc2O)C2CCC(NC(N)=O)CC2)c1 (stereo not shown)	male C57BL/6 mouse, plasma	intraperitoneal, 10 mg/kg, single dose	10800 ng·h/mL
CNC(=O)c1cc(OC)cc2c(N3CCc4c(cc(Cn5ccnc5)cc4-c4cn(C)nc4C(F)(F)F)C3=O)ccnc12	male CD-1 mouse, plasma	oral, 50 mg/kg	145000 ng·h/mL
CCNc1nc2c(c(N3CC(=O)Nc4cc(OC)ccc43)n1)CCC2	female C57BL/6 mouse, plasma	intravenous, 4 mg/kg, single dose	620 ng·h/mL
CC=Cc1ccc(O)c(OC)c1	mouse, plasma	intranasal, 100 mg/kg	10100 ng·h/mL
CCc1cc(C(=O)NC)c2nccc(N3CCc4c(cc(Cn5ccnc5)cc4-c4cn(C)nc4C(F)(F)F)C3=O)c2c1	male CD-1 mouse, plasma	intravenous, 3 mg/kg	4180 ng·h/mL
COc1nc(-c2cc(C)c(N[C@@H](C)c3ccc(F)cc3)nn2)ccc1-n1cnc(C)c1	male CD-1 mouse, plasma	intravenous, 1 mg/kg, single dose	4280 ng·h/mL
COc1cc(OC)c2nccc(N3CCc4c(cc(Cn5ccnc5)cc4-c4cn(C)nc4C(F)(F)F)C3=O)c2c1	male CD-1 mouse, plasma	intravenous, 3 mg/kg	805 ng·h/mL
Cc1ccc(NC(=O)c2ccc(CN3CCN(C)CC3)cc2)cc1Nc1nccc(-c2cncc(-c3oncc3C)c2)n1	male C57BL/6 mouse, plasma	oral, 100 mg/kg/day	38000 ng·h/mL
CC(C)(Nc1nc(-c2ccccn2)nc2ccccc12)c1ccccn1	female BALB/c mouse, plasma	intravenous, 1 mg/kg	1460 ng·h/mL
Cc1ccc2cncc(N3CCc4c(cc(Cn5ccnc5)cc4-c4cn(C)nc4C(F)(F)F)C3=O)c2c1	male CD-1 mouse, plasma	intravenous, 3 mg/kg	3870 ng·h/mL
CN1C(=O)c2ccccc2[S@+]([O-])c2ccc(C(=O)NCCc3cccs3)cc21	male C57BL/6 mouse, brain	intraperitoneal, 30 mg/kg, single dose	1430 ng·h/mL
CNCCN(C)c1cc(C#N)cc(CCc2cc(C)cc(N)n2)c1	male BALB/c mouse, plasma	intravenous, 2 mg/kg	181 ng·h/mL
COc1ccc2nc(-c3ccccn3)c(N(C)c3ccc(F)cc3)n2c1	male CD-1 mouse, plasma	oral, 50 mg/kg, fasted	969 ng·h/mL
Cc1cc(Nc2ccc(S(F)(F)(F)(F)F)cc2)n2ncnc2n1	male Swiss mouse, plasma	oral, 100 mg/kg, single dose	942 µM·h
Cc1noc(C)c1-c1ccc2nc(-c3cnn(CCO)c3)nc(N3CCOCC3c3ccccc3)c2c1 (stereo not shown)	CD-1 mouse, plasma	intravenous, 2 mg/kg	1760 ng·h/mL
COc1ccc2nccc(N3CCc4c(cc(Cn5ccnc5)cc4-c4cn(C)nc4C(F)(F)F)C3=O)c2c1	male CD-1 mouse, plasma	oral, 50 mg/kg	33800 ng·h/mL
COc1cc2c(Nc3ccc(Cl)c(Cl)c3F)ncnc2cc1OC[C@@H]1C[C@@H]2CN(C)C[C@@H]2C1	FVB mouse, plasma	oral, 70 mg/kg, single dose	83000 ng·h/mL
Cc1cc(NC(=O)c2cccc3cc(-c4cccc5[nH]nc(N)c45)ccc23)ccc1F	male CD-1 mouse, plasma	oral, 10 mg/kg	4940 ng·h/mL
CC[C@H](C)[C@@H]1NC(=O)[C@@](C)(NC(=O)[C@H](CCCNC(=N)N)NC(=O)[C@H](CC(C)C)NC(=O)[C@@H](NC(=O)[C@H](CCC(N)=O)NC(=O)[C@H](CC(C)C)NC(C)=O)[C@@H](C)O)CCCC=CCCC[C@@](C)(C(=O)N[C@@H](CC(C)C)C(=O)N[C@@H](Cc2ccc3ccccc3c2)C(N)=O)NC(=O)[C@H](CCCNC(=N)N)NC(=O)[C@H](CCC(N)=O)NC1=O	male BALB/c mouse, plasma	intravenous, 10 mg/kg	233000 ng·h/mL
